Reference: ChEMBL document CHEMBL3616442, “Unconventional Knoevenagel-type indoles: Synthesis and cell-based studies for the identification of pro-apoptotic agents” (Eur J Med Chem, 2015)

Key:
Format in all cases: functional
T47D = assay: Growth inhibition of human T47D cells after 48 hrs by sulforhodamine B assay
HL-60(TB) = assay: Growth inhibition of human HL-60(TB) cells after 48 hrs by sulforhodamine B assay; conditions: HL-60, 48 h
Summary of the method: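 NCI 60-cell-line screen, HL-60(TB) included. Compound given at five 10-fold dilutions from 10^-4 to 10^-8 M. Cells exposed for the last 48 h of a 72 h incubation. Growth or viability estimated by sulforhodamine B protein assay. GI50 is the concentration giving 50% growth inhibition. Values outside the tested range are reported as greater or less than the highest or lowest concentration.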

A498 = assay: Growth inhibition of human A498 cells after 48 hrs by sulforhodamine B assay; conditions: A498, 48 h
Summary of the method: (§1)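 NCI 60-cell-line screen. Compounds tested at five 10-fold dilutions from 10^-4 to 10^-8 M. Cells exposed for the last 48 h of a 72 h incubation, growth estimated by sulforhodamine B protein assay. GI50 is the concentration giving 50% growth inhibition. Values beyond the tested range are expressed as greater or lesser than the extreme concentration.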

OVCAR-3 = assay: Growth inhibition of human OVCAR3 cells after 48 hrs by sulforhodamine B assay; conditions: OVCAR-3, 48 h; summary of the method: as §1
HT-29 = assay: Growth inhibition of human HT-29 cells after 48 hrs by sulforhodamine B assay; conditions: HT-29, 48 h; summary of the method: as §1
HCT-15 = assay: Growth inhibition of human HCT15 cells after 48 hrs by sulforhodamine B assay; conditions: HCT-15, 48 h; summary of the method: as §1
PC-3 = assay: Growth inhibition of human PC3 cells after 48 hrs by sulforhodamine B assay; conditions: PC-3, 48 h
SN12C = assay: Growth inhibition of human SN12C cells after 48 hrs by sulforhodamine B assay
CAKI-1 = assay: Growth inhibition of human CAKI-1 cells after 48 hrs by sulforhodamine B assay; conditions: CAKI-1, 48 h; summary of the method: as §1
NCI-H522 = assay: Growth inhibition of human NCI-H522 cells after 48 hrs by sulforhodamine B assay; conditions: NCI-H522, 48 h; summary of the method: as §1
TK-10 = assay: Growth inhibition of human TK10 cells after 48 hrs by sulforhodamine B assay; conditions: TK-10, 48 h
OVCAR-8 = assay: Growth inhibition of human OVCAR8 cells after 48 hrs by sulforhodamine B assay; conditions: OVCAR-8, 48 h
MDA-MB-435 = assay: Growth inhibition of human MDA-MB-435 cells after 48 hrs by sulforhodamine B assay; conditions: MDA-MB-435, 48 h; summary of the method: as §1
U-251 = assay: Growth inhibition of human U251 cells after 48 hrs by sulforhodamine B assay; conditions: U-251, 48 h
CCRF-CEM = assay: Growth inhibition of human CCRF-CEM cells after 48 hrs by sulforhodamine B assay; summary of the method: as §1
[1] = Growth inhibition of human RXF393 cells after 48 hrs by sulforhodamine B assay; conditions: RXF 393, 48 h
SNB-75 = assay: Growth inhibition of human SNB75 cells after 48 hrs by sulforhodamine B assay; conditions: SNB-75, 48 h
SK-MEL-2 = assay: Growth inhibition of human SK-MEL-2 cells after 48 hrs by sulforhodamine B assay; conditions: SK-MEL-2, 48 h
[2] = Growth inhibition of human MOLT4 cells after 48 hrs by sulforhodamine B assay; conditions: MOLT-4, 48 h; summary of the method: as §1
[3] = Growth inhibition of human HOP92 cells after 48 hrs by sulforhodamine B assay; conditions: HOP-92, 48 h; summary of the method: as §1
UACC-62 = assay: Growth inhibition of human UACC62 cells after 48 hrs by sulforhodamine B assay; conditions: UACC-62, 48 h
[4] = Growth inhibition of human SF539 cells after 48 hrs by sulforhodamine B assay; conditions: SF-539, 48 h
NCI-H460 = assay: Growth inhibition of human NCI-H460 cells after 48 hrs by sulforhodamine B assay; conditions: NCI-H460, 48 h; summary of the method: as §1
NCI-H226 = assay: Growth inhibition of human NCI-H226 cells after 48 hrs by sulforhodamine B assay; conditions: NCI-H226, 48 h; summary of the method: as §1
SW-620 = assay: Growth inhibition of human SW620 cells after 48 hrs by sulforhodamine B assay; conditions: SW-620, 48 h
HOP-62 = assay: Growth inhibition of human HOP62 cells after 48 hrs by sulforhodamine B assay; conditions: HOP-62, 48 h; summary of the method: as §1
[5] = Growth inhibition of human BT549 cells after 48 hrs by sulforhodamine B assay; conditions: BT-549, 48 h; summary of the method: as §1
NCI-H322M = assay: Growth inhibition of human NCI-H322M cells after 48 hrs by sulforhodamine B assay; summary of the method: as §1
OVCAR-4 = assay: Growth inhibition of human OVCAR4 cells after 48 hrs by sulforhodamine B assay; conditions: OVCAR-4, 48 h; summary of the method: as §1
[6] = Growth inhibition of human NCI-ADR-RES cells after 48 hrs by sulforhodamine B assay; summary of the method: as §1
786-0 = assay: Growth inhibition of human 786-0 cells after 48 hrs by sulforhodamine B assay; conditions: 786-0, 48 h; summary of the method: as §1
KM12 = assay: Growth inhibition of human KM12 cells after 48 hrs by sulforhodamine B assay; conditions: KM12, 48 h; summary of the method: as §1
K562 = assay: Growth inhibition of human K562 cells after 48 hrs by sulforhodamine B assay; conditions: K562, 48 h; summary of the method: as §1
[7] = Growth inhibition of human SF295 cells after 48 hrs by sulforhodamine B assay; conditions: SF-295, 48 h
MDA-MB-468 = assay: Growth inhibition of human MDA-MB-468 cells after 48 hrs by sulforhodamine B assay; conditions: MDA-MB-468, 48 h; summary of the method: as §1
NCI-H23 = assay: Growth inhibition of human NCI-H23 cells after 48 hrs by sulforhodamine B assay; conditions: NCI-H23, 48 h; summary of the method: as §1
OVCAR-5 = assay: Growth inhibition of human OVCAR5 cells after 48 hrs by sulforhodamine B assay; conditions: OVCAR-5, 48 h
[8] = Growth inhibition of human HCC2998 cells after 48 hrs by sulforhodamine B assay; conditions: HCC 2998, 48 h; summary of the method: as §1
[9] = Growth inhibition of human RPMI8226 cells after 48 hrs by sulforhodamine B assay; conditions: RPMI-8226, 48 h
[10] = Growth inhibition of human Hs 578T cells after 48 hrs by sulforhodamine B assay; summary of the method: as §1
SNB-19 = assay: Growth inhibition of human SNB19 cells after 48 hrs by sulforhodamine B assay; conditions: SNB-19, 48 h
A549 = assay: Growth inhibition of human A549 cells after 48 hrs by sulforhodamine B assay; conditions: A549, 48 h; summary of the method: as §1
UACC-257 = assay: Growth inhibition of human UACC257 cells after 48 hrs by sulforhodamine B assay; conditions: UACC-257, 48 h
ACHN = assay: Growth inhibition of human ACHN cells after 48 hrs by sulforhodamine B assay; summary of the method: as §1
SK-MEL-5 = assay: Growth inhibition of human SK-MEL-5 cells after 48 hrs by sulforhodamine B assay; conditions: SK-MEL-5, 48 h
Malme-3M = assay: Growth inhibition of human MALME-3M cells after 48 hrs by sulforhodamine B assay; summary of the method: as §1

Question: With N#CC(C#N)=Cc1c(-c2ccccc2)[nH]c2ccccc12 as the molecule, how does the GI50 (T47D) read?
Answer: 4.6 µM

Question: And the GI50 (HL-60(TB))?
Answer: 1.8 µM

Question: What about the GI50 (A498) of the same molecule?
Answer: 3 µM

Question: And the GI50 (OVCAR-3)?
Answer: 1.8 µM

Question: What about the GI50 (HT-29) of the same molecule?
Answer: 0.526 µM

Question: What about the GI50 (HCT-15) of the same molecule?
Answer: 0.971 µM

Question: And the GI50 (PC-3)?
Answer: 3 µM

Question: What about the GI50 (SN12C) of the same molecule?
Answer: 6.8 µM

Question: What about the GI50 (CAKI-1) of the same molecule?
Answer: 6.1 µM

Question: What about the GI50 (NCI-H522) of the same molecule?
Answer: 9.6 µM

Question: What about the GI50 (TK-10) of the same molecule?
Answer: 5.3 µM

Question: And the GI50 (OVCAR-8)?
Answer: 6 µM

Question: What about the GI50 (MDA-MB-435) of the same molecule?
Answer: 0.246 µM

Question: And the GI50 (U-251)?
Answer: 1.2 µM

Question: What about the GI50 (CCRF-CEM) of the same molecule?
Answer: 2.4 µM

Question: What about the GI50 [1] of the same molecule?
Answer: 3.3 µM

Question: What about the GI50 (SNB-75) of the same molecule?
Answer: 2 µM

Question: What about the GI50 (SK-MEL-2) of the same molecule?
Answer: 27.6 µM

Question: And the GI50 [2]?
Answer: 43.2 µM

Question: What about the GI50 [3] of the same molecule?
Answer: 7.7 µM

Question: What about the GI50 (UACC-62) of the same molecule?
Answer: 2.6 µM

Question: And the GI50 [4]?
Answer: 2.1 µM

Question: And the GI50 (NCI-H460)?
Answer: 2.1 µM

Question: What about the GI50 (NCI-H226) of the same molecule?
Answer: 4.1 µM

Question: What about the GI50 (SW-620) of the same molecule?
Answer: 0.539 µM

Question: And the GI50 (HOP-62)?
Answer: 11.3 µM

Question: And the GI50 [5]?
Answer: 9.4 µM

Question: And the GI50 (NCI-H322M)?
Answer: 11.4 µM

Question: What about the GI50 (OVCAR-4) of the same molecule?
Answer: 5.2 µM

Question: And the GI50 [6]?
Answer: 0.826 µM

Question: And the GI50 (786-0)?
Answer: 8.6 µM

Question: What about the GI50 (KM12) of the same molecule?
Answer: 0.684 µM

Question: And the GI50 (K562)?
Answer: 0.478 µM

Question: What about the GI50 [7] of the same molecule?
Answer: 1.6 µM

Question: What about the GI50 (MDA-MB-468) of the same molecule?
Answer: 1 µM

Question: And the GI50 (NCI-H23)?
Answer: 4.7 µM

Question: And the GI50 (OVCAR-5)?
Answer: 19.7 µM

Question: What about the GI50 [8] of the same molecule?
Answer: 10.4 µM

Question: And the GI50 [9]?
Answer: 0.582 µM

Question: What about the GI50 [10] of the same molecule?
Answer: 2.3 µM

Question: What about the GI50 (SNB-19) of the same molecule?
Answer: 5.7 µM

Question: What about the GI50 (A549) of the same molecule?
Answer: 4.6 µM

Question: What about the GI50 (UACC-257) of the same molecule?
Answer: 28.1 µM

Question: And the GI50 (ACHN)?
Answer: 7.3 µM

Question: What about the GI50 (SK-MEL-5) of the same molecule?
Answer: 1.1 µM

Question: What about the GI50 (Malme-3M) of the same molecule?
Answer: 26 µM
